Screens: PubChem, Sanford-Burnham Center for Chemical Genomics
Sampled rows, rich in hits. Any-hit rate of the full collection: about 4.1%.
UBC13 polyUb: human UBC13 polyubiquitination inhibition; P61088; UBC13 polyubiquitin chain formation, TR-FRET; inhibition, % at 20 µM; hit rate 0.47% among 330,000; in the data active means inhibition above about 45%, passing the limit was not always enough
Apaf1 inhib: inhibitors of human Apaf-1 apoptosome. O14727. reconstituted apoptosome caspase-3 activity, DEVD-Rh110 fluorescence. inhibition, % at 20 µM. hit rate 0.71% among 330,000. AID 489030; active means inhibition of at least 40% at 20 µM
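Material: reconstituted apoptosome with Apaf-1, cytochrome c, caspase-9, procaspase-3, dATP / Buffer or medium: pH 7.5 Hepes buffer with CHAPS, BSA, DTT / Also added: cytochrome c with DEVD-Rh110 / Schedule: compound with Apaf-1, dATP, procaspase-3 30 min, then 50 min reaction, room temperature / Technique: rhodamine 110 fluorescence at Ex 480/Em 540 nm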
Mdm2-MdmX inh: human Mdm2/MdmX binding inhibition | SaOS-2 split-luciferase Mdm2/MdmX complementation, luminescence | inhibition, % at 8 µM | hit rate 3% among 330,000 | AID 485346;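 active means inhibition of at least 50% at 8 µM in the primary screen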
UPR XBP1 act: adaptive UPR (XBP1) activation; activation, % at 20 µM; hit rate 0.33% among 330,000; AID 463104; CHO-XBP1 luciferase reporter, IRE1-XBP1 UPR activation, luminescence; percent of tunicamycin response, DMSO as zero;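 active means versus positive control, 20 µM dose yields 30% or more activation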
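incubation = overnight seeding at 37 °C, 6 h compound treatment at 37 °C | assay system = CHO-XBP1 cells stably carrying IRE1-XBP1-driven luciferase reporter | input = 1000 cells per well | detection = luciferase luminescence | dosing = single point, 20 µM final compound, 1% DMSO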
CHOP UPR activ: apoptotic UPR (CHOP) activation | CHO-CHOP luciferase reporter, luminescence; percent of tunicamycin response over DMSO baseline | activation, % at 10 µM | hit rate 0.34% among 330,000;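 active means at 10 µM dose, activation of 40% or more, normalized to positive control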
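measured by = luciferase luminescence | assay system = CHO-CHOP cells, stable luciferase reporter of PERK-eIF2a-CHOP signalling | amount = 500 reporter cells seeded per well | timing = 6 h compound exposure at 37 °C after overnight seeding | controls = positive tunicamycin 10 µg/mL, negative DMSO alone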
Mdm2-MdmX conf: confirmation of human Mdm2/MdmX interaction inhibitors | shares compounds with Mdm2-MdmX inh | Mdm2-MdmX binding, luminescent assay | inhibition, % at 8 µM | hit rate 55% among 10,000; in the data active means inhibition above about 40%
FLuc counter: full-length luciferase inhibition in Mdm2/MdmX counter-screen; shares compounds with Mdm2-MdmX inh; SaOS-2 full-length luciferase counterscreen, luminescence; inhibition, % at 8 µM; hit rate 77% among 6,200;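 active means mean inhibition at 8 µM reaching about 37%, which flags the compound as non-specific, limit read from the data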;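 further: p53-null SaOS-2 cells with luciferase driven by a doxycycline-inducible promoter; compound on cells about two nights before reading with doxycycline added after day one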
Of the large screens only hits and unclear results are named; the others gave an inactive call (follow-up assays come after a bar, where shown).

CCOC(=O)c1c(C)[nH]c(C(=O)COC(=O)CNC(=O)C2CCCCC2)c1C	none
COc1ccc(CN2CCc3c([nH]c4ccccc34)C2)cc1Br	Mdm2-MdmX inh 69 | Mdm2-MdmX conf inactive
Cc1cccc(Oc2ccc(NC(=O)C3=CC=CN4CCS(=O)(=O)N=C34)cc2)c1	none
CCN(CC)CCNC(=O)CCc1c(C)nc2c(c(C)nn2-c2ccc(C)c(C)c2)c1C	Mdm2-MdmX inh 58 | Mdm2-MdmX conf 44 | FLuc counter 48
Cc1c(Nc2cc(Cl)c3nonc3c2[N+](=O)[O-])c(=O)n(-c2ccccc2)n1C	Mdm2-MdmX inh 99 | Mdm2-MdmX conf 98 | FLuc counter 57
C=Cc1ncc(OC)c2c1[nH]c1ccccc12	Mdm2-MdmX inh 100.3 | Mdm2-MdmX conf 59.1 | FLuc counter inactive
Nc1ccccc1NC(=O)c1ccccc1	none
N#Cc1cnn(-c2ccccc2)c1NC(=O)CN1CCN(c2ccccc2)CC1	none
COc1ccc(N2CCc3c(C)nc4c(OC)cccc4c32)cc1	Mdm2-MdmX inh 58 | Mdm2-MdmX conf 57 | FLuc counter 55
CCN1CCn2c3c(c4cc(C)ccc42)CCCC31 (stereo unspecified)	none
Cc1cc(C)cc(S(=O)(=O)c2cnc3ccccc3n2)c1	none
O=C(NC1CCN(Cc2ccccc2)CC1)C1CCN(S(=O)(=O)c2cccc([N+](=O)[O-])c2)CC1	none
N#Cc1c2ccc(O)cc2n2ccccc12	Mdm2-MdmX inh 76 | Mdm2-MdmX conf 73 | FLuc counter inactive
Cc1cnc(NC(=O)c2ccc3c(c2)OCCO3)s1	Mdm2-MdmX inh 74.1 | Mdm2-MdmX conf 80.1 | FLuc counter inactive
O=C(Nc1nnc(Cc2ccc([N+](=O)[O-])cc2)s1)Nc1ccccc1F	none
Cc1cc(C=C2C(=O)c3ccccc3C2=O)c(C)n1-c1ccccc1	Mdm2-MdmX inh 61.8 | Mdm2-MdmX conf 56.0 | FLuc counter inactive
C=C(C)COc1ccc(-c2n[nH]c(C)c2Oc2ccccc2OC)c(O)c1	none
COc1ccc(/C=C/C(=O)OCC(=O)NC2CCCC2)c(OC)c1	none
COc1ccc(/C=C/C(=O)N2CCN(c3ccccn3)CC2)c(OC)c1OC	none
CC(C)CNC(=O)c1ccccc1NC(=O)c1ccc(CSc2ccccc2)cc1	none
COc1ccc(CN2CCN(C(=O)CCC(=O)Nc3nnc(C4CCCCC4)s3)CC2)cc1F	none
COc1ccc(C(=O)O/N=C(\N)c2ccc(OC)c(OC)c2)c(OC)c1	Mdm2-MdmX inh 75 | Mdm2-MdmX conf inactive
COc1ccc(C(C(=O)NC2CCCCC2)N(C(=O)CCl)c2ccc(OC)cc2)cc1 (stereo unspecified)	Mdm2-MdmX inh 99.5 | Mdm2-MdmX conf 100.1 | FLuc counter 50.0
COC(=O)c1cccc(N(CC(=O)NC2CCCCC2)C(=O)CNC(=O)c2cccs2)c1	none
N#C/C(=N\Nc1cccc(Cl)c1)C(=O)c1ccccc1	Mdm2-MdmX inh 71 | Mdm2-MdmX conf inactive
N#Cc1ncc(-c2ccc3c(c2)OCCOCCOCCOCCOCCO3)nc1C#N	Mdm2-MdmX inh 71 | Mdm2-MdmX conf 61 | FLuc counter inactive
Cc1cc2oc(=O)c(CC(=O)O)c(C)c2c2occ(C(C)(C)C)c12	none
O=C(Nc1cc(S(=O)(=O)N2CCOCC2)ccc1O)c1ccc(NS(=O)(=O)c2ccc(Cl)s2)cc1	none
COc1cc(-c2noc(C)c2C#Cc2ccccn2)cc(OC)c1OC	Mdm2-MdmX inh 65 | Mdm2-MdmX conf 78 | FLuc counter 77
Cc1cccc(C)c1OCC(=O)Nc1cccc(-c2nnc(-c3ccccc3)o2)c1	Mdm2-MdmX inh 61 | Mdm2-MdmX conf inactive
COc1cc(-c2nnc(SCC(=O)N3c4ccccc4Sc4ccccc43)o2)cc(OC)c1OC	none
COc1ccccc1N(Cc1ccccc1)S(=O)(=O)c1cccc(C(=O)Nc2ccc(C)cn2)c1	Mdm2-MdmX inh 55 | Mdm2-MdmX conf inactive
CCN1CCN(c2nc3c(c(=O)[nH]c(=O)n3C)n2Cc2ccccc2F)CC1	none
